{"data": "Measured values collected from several papers", "target": "Calcium/calmodulin-dependent protein kinase type II subunit delta (CAMK2D, Homo sapiens, UniProt Q13557)", "note": "Lines come from different studies, so protocols differ."}
{"SMILES": "Cc1ccc(Nc2nccc(N(C)c3ccc4c(C)n(C)nc4c3)n2)cc1S(N)(=O)=O", "test": "enzyme activity, inhibitor", "conditions": "10 µM", "quantity": "inhibition", "result": "66%"}
{"SMILES": "Cc1ccc(C(=O)Nc2ccc(CN3CCN(C)CC3)c(C(F)(F)F)c2)cc1C#Cc1cnc2cccnn12", "test": "enzyme activity", "conditions": "23.5 nM", "quantity": "remaining activity", "result": "96%"}
{"SMILES": "Cc1cc(NC(=O)c2cccc3cc(-c4cccc5[nH]nc(N)c45)ccc23)ccc1F", "test": "enzyme activity, inhibitor", "conditions": "0.1 µM", "quantity": "activity vs control", "result": "102%"}
{"SMILES": "Cc1ccc(C(=O)NCc2ccsc2)cc1C#Cc1cn(C(C)C)c2ncnc(N)c12", "test": "enzyme activity, inhibitor", "conditions": "1 µM", "quantity": "activity vs control", "result": "102%"}
{"SMILES": "CCN(CC)CCNC(=O)c1c(C)[nH]c(/C=C2\\C(=O)Nc3ccc(F)cc32)c1C", "test": "enzyme activity, inhibitor", "conditions": "0.3 µM", "quantity": "inhibition", "result": "92%"}
{"SMILES": "c1ccc(CNc2nc(N3CCOc4ccccc43)nc3c2CCCC3)cc1", "test": "target engagement in cells, inhibitor, chemoproteomics", "conditions": "20 mM", "quantity": "inhibition", "result": "-17.7%"}
{"SMILES": "CNCc1ccccc1-c1csc([C@H](C)Nc2nc(C)nc3cc(OC)c(OC)cc23)c1", "test": "cell-free assay, competition with immobilised ligand", "conditions": "1 µM", "quantity": "remaining binding", "result": "97%"}
{"SMILES": "CCCOc1ccc(OC)c(F)c1C(=O)c1ccc(C(=O)N[C@@H]2CNC[C@H]2NC(=O)c2ccc3[nH]ncc3c2)cc1", "test": "enzyme activity, inhibitor", "conditions": "10 µM", "quantity": "remaining activity", "result": "53%"}
{"SMILES": "CC(C)(O)c1cncc(-c2nc3ccc(F)cc3n2C2CC2)c1", "test": "cell-free assay, competition with immobilised ligand", "conditions": "1 µM", "quantity": "remaining binding", "result": "100%"}
{"SMILES": "COc1cc2ncnc(Nc3ccc(Oc4ccccc4)c(C)c3C)c2cc1OC", "test": "enzyme activity, inhibitor", "conditions": "1 µM", "quantity": "inhibition", "result": "2%"}
{"SMILES": "CN1CC(Oc2cnc(C#N)cc2-c2ccn3nc(NC(=O)C4CC4)cc3c2)C1", "test": "enzyme activity, inhibitor", "conditions": "1 µM", "quantity": "inhibition", "result": "-3%"}
{"SMILES": "NS(=O)(=O)c1cc(NC(=O)C2(c3ccccc3Cl)CC2)ccc1Oc1cccc(Cl)c1", "test": "cell-free assay, competition with immobilised ligand", "conditions": "1 µM", "quantity": "remaining binding", "result": "100%"}
{"SMILES": "O=C1NC(=O)c2cc(Nc3ccc(F)cc3)c(Nc3ccc(F)cc3)cc21", "test": "cell-free assay", "conditions": "0.5 µM", "quantity": "remaining signal", "result": "97.9%"}
{"SMILES": "CCCS(=O)(=O)Nc1ccc(F)c(C(=O)c2c[nH]c3ncc(-c4ccc(Cl)cc4)cc23)c1F", "test": "enzyme activity, inhibitor", "conditions": "1 µM", "quantity": "inhibition", "result": "< 10%"}
{"SMILES": "O=C(O)[C@@H]1[C@@H](Cn2nnc3ccccc3c2=O)CC[C@H]1C(=O)c1ccc(OCCC2CCOCC2)cc1", "test": "cell-free assay, competition with immobilised ligand", "conditions": "1 µM", "quantity": "remaining binding", "result": "100%"}
{"SMILES": "N#CCCc1ccc2c(c1)-c1[nH]c3ccc([N+](=O)[O-])cc3c1CC(=O)N2", "test": "cell-free assay", "conditions": "0.5 µM", "quantity": "remaining signal", "result": "57.8%"}
{"SMILES": "CCOC(=O)c1cc2cc(-c3cc(C(=O)NCc4ccc(C(=O)O)cc4)nn3C)ccc2[nH]1", "test": "cell-free assay, competition with immobilised ligand", "conditions": "0.1 µM", "quantity": "remaining binding", "result": "91%"}
{"SMILES": "Cc1sc(C(=O)NC2COC2)cc1-n1cc(NC(=O)Nc2c(F)cccc2Cl)cn1", "test": "enzyme activity, inhibitor", "conditions": "10 µM", "quantity": "remaining activity", "result": "91.3%"}
